# ChEMBL document CHEMBL1764968, “Structural simplification of bioactive natural products with multicomponent synthesis. 3. Fused uracil-containing heterocycles as novel topoisomerase-targeting agents” (2011)
# Calls of active or inactive are those of the source. The calls are words filed in the database; no cut-off is given here.
# Legend:
# HeLa = test: Cytotoxicity against human HeLa cells after 72 hrs by MTT assay; type: functional
# Summary of the method: (§1)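 Cells plated 24 h in 96-well plates at 10,000–40,000 cells/mL depending on line. U373 grown in MEM, other lines in RPMI, both with 5% heat-inactivated FCS. Cells exposed to compounds (or none, control) for 72 h. MTT reduction to formazan read at 570 nm against 630 nm reference. Sextuplicate per condition.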
# Jurkat = test: Cytotoxicity against human Jurkat cells after 72 hrs by MTT assay; type: functional; summary of the method: as §1
# MCF7 = test: Cytotoxicity against human MCF7 cells after 72 hrs by MTT assay; type: functional; conditions: MCF7, 72 h; summary of the method: as §1
# A549 = test: Cytotoxicity against human A549 cells after 72 hrs by MTT assay; type: functional; conditions: A549, 72 h; summary of the method: as §1
# LoVo = test: Cytotoxicity against human LoVo cells after 72 hrs by MTT assay; type: functional; summary of the method: as §1
# [1] = Cytotoxicity against human U373 cells after 72 hrs by MTT assay; type: functional, U-373MG ATCC; conditions: U373 MG; summary of the method: as §1
# SK-MEL = test: Cytotoxicity against human SK-MEL cells after 72 hrs by MTT assay; type: functional; summary of the method: as §1
# PC-3 = test: Cytotoxicity against human PC3 cells after 72 hrs by MTT assay; type: functional; conditions: PC-3, 72 h; summary of the method: as §1
# U-373MG ATCC = test: Cytostatic activity against human U373 cells assessed as morphological changes after 72 hrs by phase contrast microscopy; type: functional, cell-based
# [2] = biological target: T1, DNA topoisomerase 1 (Homo sapiens) (UniProt P11387); test: Effect on human DNA topoisomerase 1-mediated supercoiled pGEM1 plasmid DNA cleavage complex stabilization at up to 100 uM by agarose gel electrophoresis
# T1 sequence (whole entry): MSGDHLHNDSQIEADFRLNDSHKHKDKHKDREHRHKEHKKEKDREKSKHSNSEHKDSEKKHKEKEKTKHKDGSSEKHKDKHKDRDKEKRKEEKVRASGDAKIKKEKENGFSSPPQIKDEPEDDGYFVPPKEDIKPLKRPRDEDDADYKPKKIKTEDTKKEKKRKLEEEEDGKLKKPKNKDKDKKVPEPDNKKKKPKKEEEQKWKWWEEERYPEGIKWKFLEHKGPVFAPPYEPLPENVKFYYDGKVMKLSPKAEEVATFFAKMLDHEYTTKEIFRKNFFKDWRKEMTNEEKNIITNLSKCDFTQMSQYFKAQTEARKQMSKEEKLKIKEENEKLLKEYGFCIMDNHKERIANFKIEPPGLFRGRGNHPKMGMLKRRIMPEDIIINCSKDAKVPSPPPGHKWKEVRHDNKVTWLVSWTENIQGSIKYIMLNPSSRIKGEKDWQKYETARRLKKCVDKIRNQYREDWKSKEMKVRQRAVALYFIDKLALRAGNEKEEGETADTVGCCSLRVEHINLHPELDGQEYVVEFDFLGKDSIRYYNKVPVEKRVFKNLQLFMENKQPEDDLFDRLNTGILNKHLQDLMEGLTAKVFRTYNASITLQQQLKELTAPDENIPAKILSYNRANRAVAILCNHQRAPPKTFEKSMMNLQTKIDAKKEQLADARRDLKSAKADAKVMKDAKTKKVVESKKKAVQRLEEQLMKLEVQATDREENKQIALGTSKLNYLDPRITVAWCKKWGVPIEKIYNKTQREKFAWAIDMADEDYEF
Compound,GI50 (HeLa),GI50 (Jurkat),GI50 (MCF7),GI50 (A549),GI50 (LoVo),GI50 [1],GI50 (SK-MEL),GI50 (PC-3),Activity (U-373MG ATCC),Activity [2]
COc1ccc(C2C3=C(Nc4[nH]c(=O)[nH]c(=O)c42)c2ccccc2C3=O)cc1OC (configuration not stated),600 nM,400 nM,690 nM,4800 nM,800 nM,700 nM,860 nM,> 10000 nM,–,–
CC(C)c1ccc(C2C3=C(Nc4[nH]c(=O)[nH]c(=O)c42)c2ccccc2C3=O)cc1 (configuration not stated),5800 nM,960 nM,9100 nM,> 10000 nM,–,–,–,–,–,–
O=C1c2ccccc2-c2nc3[nH]c(=O)[nH]c(=O)c3c(-c3ccc(C(F)(F)F)cc3)c21,3800 nM,960 nM,5600 nM,7800 nM,–,–,–,–,–,–
COc1ccc(-c2c3c(nc4[nH]c(=O)[nH]c(=O)c24)-c2ccccc2C3=O)c(OC)c1OC,310 nM,470 nM,470 nM,260 nM,350 nM,360 nM,430 nM,900 nM,–,–
Cc1ccc(C2C3=C(Nc4[nH]c(=O)[nH]c(=O)c42)c2ccccc2C3=O)cc1 (configuration not stated),8600 nM,5600 nM,7600 nM,5900 nM,–,–,–,–,–,–
O=C1C2=C(Nc3[nH]c(=O)[nH]c(=O)c3C2c2ccc(OC(F)(F)F)cc2)c2ccccc21 (configuration not stated),5600 nM,960 nM,5800 nM,5700 nM,–,–,–,–,–,–
O=C1c2ccccc2-c2nc3[nH]c(=O)[nH]c(=O)c3c(-c3ccc(F)cc3)c21,> 10000 nM,7400 nM,> 10000 nM,> 10000 nM,3500 nM,8700 nM,10000 nM,9000 nM,–,–
O=C1c2ccccc2-c2nc3[nH]c(=O)[nH]c(=O)c3c(-c3ccc(Cl)cc3Cl)c21,890 nM,810 nM,7400 nM,7800 nM,2900 nM,4200 nM,3500 nM,2800 nM,–,–
O=C1C2=C(Nc3[nH]c(=O)[nH]c(=O)c3C2c2ccnc3ccccc23)c2ccccc21 (configuration not stated),5600 nM,8200 nM,9400 nM,8600 nM,–,–,–,–,–,–
Cc1ccc(C2C3=C(Nc4[nH]c(=O)[nH]c(=O)c42)c2ccccc2C3=O)cc1C (configuration not stated),780 nM,190 nM,340 nM,290 nM,490 nM,430 nM,960 nM,4200 nM,Active,inactive
COc1cc(-c2c3c(nc4[nH]c(=O)[nH]c(=O)c24)-c2ccccc2C3=O)cc(Br)c1OC,340 nM,170 nM,950 nM,310 nM,350 nM,600 nM,470 nM,> 10000 nM,–,–
Cc1ccc(-c2c3c(nc4[nH]c(=O)[nH]c(=O)c24)-c2ccccc2C3=O)cc1,6400 nM,1100 nM,6400 nM,5800 nM,–,–,–,–,–,–
O=C1c2ccccc2-c2nc3[nH]c(=O)[nH]c(=O)c3c(-c3ccc(F)c(Br)c3)c21,5600 nM,980 nM,5500 nM,2800 nM,–,–,–,–,–,–
O=C1C2=C(Nc3[nH]c(=O)[nH]c(=O)c3C2c2ccc(Cl)cc2Cl)c2ccccc21 (configuration not stated),950 nM,760 nM,7000 nM,7400 nM,1400 nM,4200 nM,3900 nM,2400 nM,–,–
O=C1c2ccccc2-c2nc3[nH]c(=O)[nH]c(=O)c3c(-c3ccc4c(c3)OCCO4)c21,8800 nM,5500 nM,8500 nM,7500 nM,–,–,–,–,–,–
O=C1C2=C(Nc3[nH]c(=O)[nH]c(=O)c3C2c2ccc(F)cc2)c2ccccc21 (configuration not stated),> 10000 nM,> 10000 nM,> 10000 nM,> 10000 nM,4600 nM,5600 nM,10000 nM,4000 nM,–,–
CCOc1ccc(-c2c3c(nc4[nH]c(=O)[nH]c(=O)c24)-c2ccccc2C3=O)cc1,5300 nM,760 nM,5600 nM,6000 nM,–,–,–,–,–,–

Compound,GI50 (HeLa),GI50 (Jurkat),GI50 (MCF7),GI50 (A549),GI50 (LoVo),GI50 [1],GI50 (SK-MEL),GI50 (PC-3),Activity (U-373MG ATCC),Activity [2]
CC(C)c1ccc(-c2c3c(nc4[nH]c(=O)[nH]c(=O)c24)-c2ccccc2C3=O)cc1,850 nM,490 nM,6900 nM,8200 nM,–,–,–,–,–,–
O=C1c2ccccc2-c2nc3[nH]c(=O)[nH]c(=O)c3c(-c3ccc(OC(F)(F)F)cc3)c21,5800 nM,950 nM,6600 nM,8000 nM,–,–,–,–,–,–
O=C1C2=C(Nc3[nH]c(=O)[nH]c(=O)c3C2c2ccc3c(c2)OCCO3)c2ccccc21 (configuration not stated),5400 nM,6900 nM,8400 nM,7800 nM,–,–,–,–,–,–
COc1cc(C2C3=C(Nc4[nH]c(=O)[nH]c(=O)c42)c2ccccc2C3=O)cc(Br)c1OC (configuration not stated),3800 nM,200 nM,780 nM,480 nM,380 nM,370 nM,480 nM,> 10000 nM,–,–
COc1ccc(C2C3=C(Nc4[nH]c(=O)[nH]c(=O)c42)c2ccccc2C3=O)c(OC)c1OC (configuration not stated),350 nM,490 nM,480 nM,540 nM,220 nM,260 nM,400 nM,> 10000 nM,–,–
CC[C@@]1(O)C(=O)OCc2c1cc1n(c2=O)Cc2cc3ccccc3nc2-1 [CAMPTOTHECIN],1300 nM,90 nM,6000 nM,200 nM,8 nM,33 nM,47 nM,480 nM,–,–
O=C1C2=C(Nc3[nH]c(=O)[nH]c(=O)c3C2c2ccc(C(F)(F)F)cc2)c2ccccc21 (configuration not stated),5600 nM,2200 nM,1500 nM,5200 nM,–,–,–,–,–,–
O=C1C2=C(Nc3[nH]c(=O)[nH]c(=O)c3C2c2ccc(Cl)c(Cl)c2)c2ccccc21 (configuration not stated),5800 nM,350 nM,800 nM,590 nM,460 nM,420 nM,500 nM,6200 nM,–,–
O=C1c2ccccc2-c2nc3[nH]c(=O)[nH]c(=O)c3cc21,> 10000 nM,> 10000 nM,> 10000 nM,> 10000 nM,9500 nM,7500 nM,10000 nM,> 10000 nM,–,–
COc1ccc(C2C3=C(Nc4[nH]c(=O)[nH]c(=O)c42)c2ccccc2C3=O)cc1 (configuration not stated),6900 nM,870 nM,3600 nM,9200 nM,2200 nM,4100 nM,4800 nM,3000 nM,–,–
CCOc1ccc(C2C3=C(Nc4[nH]c(=O)[nH]c(=O)c42)c2ccccc2C3=O)cc1 (configuration not stated),7400 nM,910 nM,6600 nM,5800 nM,–,–,–,–,–,–
COc1ccc(-c2c3c(nc4[nH]c(=O)[nH]c(=O)c24)-c2ccccc2C3=O)cc1OC,530 nM,220 nM,750 nM,830 nM,440 nM,600 nM,470 nM,> 10000 nM,–,–
O=C1C2=C(Nc3[nH]c(=O)[nH]c(=O)c3C2c2ccc(F)c(Br)c2)c2ccccc21 (configuration not stated),5400 nM,990 nM,5500 nM,5600 nM,–,–,–,–,–,–
O=C1c2ccccc2-c2nc3[nH]c(=O)[nH]c(=O)c3c(-c3ccnc4ccccc34)c21,7600 nM,8200 nM,9500 nM,> 10000 nM,–,–,–,–,–,–
COc1ccc(-c2c3c(nc4[nH]c(=O)[nH]c(=O)c24)-c2ccccc2C3=O)cc1,5500 nM,960 nM,2400 nM,> 10000 nM,870 nM,2400 nM,4700 nM,880 nM,–,–
O=C1c2ccccc2-c2nc3[nH]c(=O)[nH]c(=O)c3c(-c3ccc(Cl)c(Cl)c3)c21,350 nM,230 nM,740 nM,120 nM,70 nM,80 nM,80 nM,> 10000 nM,–,–
